Measurements from ChEMBL document CHEMBL1165965, “Synthesis and structure-activity relationships of 1,2,3,4-tetrahydropyrido[2,3-b]pyrazines as potent and selective inhibitors of the anaplastic lymphoma kinase” (Bioorg Med Chem, 2010).

Key:
[1] = biological target: Tyrosine-protein kinase Lyn (Homo sapiens) (UniProt P07948); assay: Inhibition of LYN at 1 uM
Summary of the method: (§1)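 Single-concentration screen on the Ambit KINOMEscan platform, run against a panel of 250–400 kinases. Per-kinase inhibition was also summarized as S(90), the fraction of kinases inhibited by more than 90%.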

[2] = biological target: Insulin-like growth factor 1 receptor (Homo sapiens) (UniProt P08069); assay: Inhibition of IGF1R at 1 uM; summary of the method: as §1
[3] = biological target: Cyclin-dependent kinase 18 (Homo sapiens) (UniProt Q07002); assay: Inhibition of PCTK3 at 1 uM
[4] = biological target: Homeodomain-interacting protein kinase 2 (Homo sapiens) (UniProt Q9H2X6); assay: Inhibition of HIPK2 at 1 uM
[5] = biological target: LIM domain kinase 2 (Homo sapiens) (UniProt P53671); assay: Inhibition of LIMK2 at 1 uM; summary of the method: as §1
[6] = biological target: Serine/threonine-protein kinase Nek6 (Homo sapiens) (UniProt Q9HC98); assay: Inhibition of NEK6 at 1 uM
[7] = biological target: T1, Mitogen-activated protein kinase kinase kinase kinase 2 (Homo sapiens) (UniProt Q12851); assay: Inhibition of MAP4K2 at 1 uM
T1 sequence (whole entry): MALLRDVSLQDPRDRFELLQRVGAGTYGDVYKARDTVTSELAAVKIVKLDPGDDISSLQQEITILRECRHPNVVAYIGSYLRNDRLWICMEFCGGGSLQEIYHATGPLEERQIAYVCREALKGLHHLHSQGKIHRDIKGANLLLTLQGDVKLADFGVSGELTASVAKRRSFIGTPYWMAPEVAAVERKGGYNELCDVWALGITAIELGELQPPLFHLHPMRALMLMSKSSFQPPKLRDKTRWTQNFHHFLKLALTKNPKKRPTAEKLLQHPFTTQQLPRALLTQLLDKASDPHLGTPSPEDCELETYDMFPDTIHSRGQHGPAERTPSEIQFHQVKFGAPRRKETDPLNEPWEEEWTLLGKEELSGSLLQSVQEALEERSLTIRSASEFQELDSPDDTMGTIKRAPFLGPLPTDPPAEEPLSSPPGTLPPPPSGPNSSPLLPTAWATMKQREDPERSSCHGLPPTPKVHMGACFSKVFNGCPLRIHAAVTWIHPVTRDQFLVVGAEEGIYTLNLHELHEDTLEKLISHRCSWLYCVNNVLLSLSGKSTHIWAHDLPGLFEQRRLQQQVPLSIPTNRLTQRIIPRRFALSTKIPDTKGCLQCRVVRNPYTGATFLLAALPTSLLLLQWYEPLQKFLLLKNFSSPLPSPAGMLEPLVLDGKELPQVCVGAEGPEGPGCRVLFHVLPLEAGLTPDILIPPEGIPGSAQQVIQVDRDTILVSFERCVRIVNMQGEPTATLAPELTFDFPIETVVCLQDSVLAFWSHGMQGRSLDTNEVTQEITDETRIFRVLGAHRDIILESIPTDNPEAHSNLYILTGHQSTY

[8] = biological target: Ribosomal protein S6 kinase alpha-2 (Homo sapiens) (UniProt Q15349); assay: Inhibition of RPS6KA2 C-terminal domain2 at 1 uM
[9] = biological target: T2, Inhibitor of nuclear factor kappa-B kinase subunit epsilon (Homo sapiens) (UniProt Q14164); assay: Inhibition of IKK-epsilon at 1 uM
T2 sequence (whole entry): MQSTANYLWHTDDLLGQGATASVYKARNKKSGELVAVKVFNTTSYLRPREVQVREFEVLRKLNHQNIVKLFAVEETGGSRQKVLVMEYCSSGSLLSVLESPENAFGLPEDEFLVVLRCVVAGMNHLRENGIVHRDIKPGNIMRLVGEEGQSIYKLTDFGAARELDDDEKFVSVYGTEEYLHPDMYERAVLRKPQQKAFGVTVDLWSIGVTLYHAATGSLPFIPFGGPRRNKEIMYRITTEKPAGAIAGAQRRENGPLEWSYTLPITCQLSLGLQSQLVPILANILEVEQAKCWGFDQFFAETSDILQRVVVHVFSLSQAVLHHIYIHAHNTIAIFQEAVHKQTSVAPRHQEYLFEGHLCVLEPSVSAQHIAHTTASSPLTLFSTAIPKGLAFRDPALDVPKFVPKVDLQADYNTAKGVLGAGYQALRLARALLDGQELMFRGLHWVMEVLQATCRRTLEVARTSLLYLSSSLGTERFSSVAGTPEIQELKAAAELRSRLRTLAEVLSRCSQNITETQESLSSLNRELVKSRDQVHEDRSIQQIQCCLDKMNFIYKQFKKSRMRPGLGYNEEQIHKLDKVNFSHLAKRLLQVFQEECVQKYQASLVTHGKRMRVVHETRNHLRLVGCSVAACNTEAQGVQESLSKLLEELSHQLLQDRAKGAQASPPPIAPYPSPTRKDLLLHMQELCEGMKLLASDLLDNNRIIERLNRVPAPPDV

[10] = biological target: Epidermal growth factor receptor (Homo sapiens) (UniProt P04626+P00533+Q15303+P21860); assay: Inhibition of EGFR L747-T751del, Sins mutant at 1 uM; type: protein assay
Summary of the method: (§2)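 Single-concentration screen using Ambit Bioscience KINOMEscan technology across a panel of 250–400 kinases. Per-kinase inhibition from this screen was summarized as S(90), the fraction of kinases inhibited by more than 90%.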

[11] = biological target: Ribosomal protein S6 kinase alpha-2 (Homo sapiens) (UniProt Q15349); assay: Inhibition of RPS6KA2 N-terminal domain1 at 1 uM
[12] = biological target: T3, Dual specificity mitogen-activated protein kinase kinase 6 (Homo sapiens) (UniProt P52564); assay: Inhibition of MEK6 at 1 uM
T3 sequence (whole entry): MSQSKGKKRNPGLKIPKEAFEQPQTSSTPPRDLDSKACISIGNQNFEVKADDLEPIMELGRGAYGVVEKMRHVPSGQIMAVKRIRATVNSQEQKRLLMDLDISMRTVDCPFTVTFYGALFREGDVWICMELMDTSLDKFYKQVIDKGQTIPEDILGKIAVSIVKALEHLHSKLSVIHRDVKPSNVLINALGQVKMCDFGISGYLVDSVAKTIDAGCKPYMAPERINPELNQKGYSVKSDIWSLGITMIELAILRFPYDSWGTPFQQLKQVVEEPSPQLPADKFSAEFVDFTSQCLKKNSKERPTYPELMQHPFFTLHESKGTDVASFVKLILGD
Summary of the method: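 Kinase-panel screen using KINOMEscan technology, with 250–400 kinases per panel. Each compound was tested at a single concentration, and inhibition of each kinase was recorded. Selectivity was summarised as S(90), the fraction of kinases inhibited by more than 90%.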

[13] = biological target: Mitogen-activated protein kinase 3 (Homo sapiens) (UniProt P27361); assay: Inhibition of ERK1 at 1 uM; summary of the method: as §2
[14] = biological target: Non-receptor tyrosine-protein kinase TYK2 (Homo sapiens) (UniProt P29597); assay: Inhibition of TYK2 JH1 catalytic domain at 1 uM; summary of the method: as §1
[15] = biological target: Ribosomal protein S6 kinase alpha-6 (Homo sapiens) (UniProt Q9UK32); assay: Inhibition of RPS6KA6 N-terminal domain1 at 1 uM
[16] = biological target: Receptor tyrosine-protein kinase erbB-4 (Homo sapiens) (UniProt Q15303); assay: Inhibition of ERBB4 at 1 uM; summary of the method: as §2

Mitogen-activated protein kinase 3 (Homo sapiens), sequence (P27361 whole entry, the tested form may be a part): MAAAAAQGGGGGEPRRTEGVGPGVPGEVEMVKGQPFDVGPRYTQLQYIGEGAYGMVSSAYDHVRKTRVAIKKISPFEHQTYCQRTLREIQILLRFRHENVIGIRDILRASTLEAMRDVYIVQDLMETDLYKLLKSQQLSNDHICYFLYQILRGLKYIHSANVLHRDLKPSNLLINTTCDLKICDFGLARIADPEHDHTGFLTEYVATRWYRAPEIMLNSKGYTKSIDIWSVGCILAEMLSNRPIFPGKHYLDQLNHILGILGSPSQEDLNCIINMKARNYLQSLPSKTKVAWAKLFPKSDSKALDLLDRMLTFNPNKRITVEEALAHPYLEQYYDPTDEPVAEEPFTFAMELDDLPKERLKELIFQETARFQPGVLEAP
Non-receptor tyrosine-protein kinase TYK2 (Homo sapiens), sequence (P29597 whole entry, the tested form may be a part): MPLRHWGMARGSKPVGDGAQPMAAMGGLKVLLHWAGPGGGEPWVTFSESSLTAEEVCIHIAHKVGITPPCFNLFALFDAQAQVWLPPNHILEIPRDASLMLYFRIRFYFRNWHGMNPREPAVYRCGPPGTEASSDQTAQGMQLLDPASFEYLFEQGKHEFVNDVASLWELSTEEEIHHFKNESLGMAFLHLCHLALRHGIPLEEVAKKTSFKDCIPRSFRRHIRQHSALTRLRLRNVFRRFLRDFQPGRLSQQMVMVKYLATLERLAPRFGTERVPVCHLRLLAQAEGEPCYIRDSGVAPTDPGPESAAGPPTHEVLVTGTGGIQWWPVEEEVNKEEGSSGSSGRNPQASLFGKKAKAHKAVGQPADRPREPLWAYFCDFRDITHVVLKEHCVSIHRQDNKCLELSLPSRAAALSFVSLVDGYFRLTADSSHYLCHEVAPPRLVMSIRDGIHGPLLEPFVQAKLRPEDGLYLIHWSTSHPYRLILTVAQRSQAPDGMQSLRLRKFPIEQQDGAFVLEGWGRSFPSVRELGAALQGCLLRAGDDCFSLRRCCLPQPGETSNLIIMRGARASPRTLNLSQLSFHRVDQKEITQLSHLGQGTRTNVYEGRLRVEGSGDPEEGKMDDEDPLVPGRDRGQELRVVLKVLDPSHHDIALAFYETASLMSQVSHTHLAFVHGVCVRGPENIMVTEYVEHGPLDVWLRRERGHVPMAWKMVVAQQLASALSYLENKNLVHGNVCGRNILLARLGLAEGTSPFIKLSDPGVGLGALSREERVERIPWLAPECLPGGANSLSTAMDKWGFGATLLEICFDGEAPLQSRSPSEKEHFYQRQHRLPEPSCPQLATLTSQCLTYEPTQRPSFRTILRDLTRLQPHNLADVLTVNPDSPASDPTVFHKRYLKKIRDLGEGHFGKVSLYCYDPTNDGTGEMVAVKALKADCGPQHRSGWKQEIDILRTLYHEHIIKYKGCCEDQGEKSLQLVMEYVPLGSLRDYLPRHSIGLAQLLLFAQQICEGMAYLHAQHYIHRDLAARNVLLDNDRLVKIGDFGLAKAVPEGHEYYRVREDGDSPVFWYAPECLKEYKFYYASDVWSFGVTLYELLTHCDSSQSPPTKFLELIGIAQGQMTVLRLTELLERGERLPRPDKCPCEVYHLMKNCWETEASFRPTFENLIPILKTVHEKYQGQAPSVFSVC
Serine/threonine-protein kinase Nek6 (Homo sapiens), sequence (Q9HC98 whole entry): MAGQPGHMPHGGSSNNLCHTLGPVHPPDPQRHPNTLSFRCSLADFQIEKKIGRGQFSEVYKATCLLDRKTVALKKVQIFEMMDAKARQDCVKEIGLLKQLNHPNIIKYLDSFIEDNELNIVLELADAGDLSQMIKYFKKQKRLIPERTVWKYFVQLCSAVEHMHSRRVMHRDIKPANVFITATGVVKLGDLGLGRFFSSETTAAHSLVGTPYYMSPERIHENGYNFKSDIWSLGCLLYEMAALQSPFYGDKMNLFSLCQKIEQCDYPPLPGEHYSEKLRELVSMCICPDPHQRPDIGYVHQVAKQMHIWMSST
Cyclin-dependent kinase 18 (Homo sapiens), sequence (Q07002 whole entry): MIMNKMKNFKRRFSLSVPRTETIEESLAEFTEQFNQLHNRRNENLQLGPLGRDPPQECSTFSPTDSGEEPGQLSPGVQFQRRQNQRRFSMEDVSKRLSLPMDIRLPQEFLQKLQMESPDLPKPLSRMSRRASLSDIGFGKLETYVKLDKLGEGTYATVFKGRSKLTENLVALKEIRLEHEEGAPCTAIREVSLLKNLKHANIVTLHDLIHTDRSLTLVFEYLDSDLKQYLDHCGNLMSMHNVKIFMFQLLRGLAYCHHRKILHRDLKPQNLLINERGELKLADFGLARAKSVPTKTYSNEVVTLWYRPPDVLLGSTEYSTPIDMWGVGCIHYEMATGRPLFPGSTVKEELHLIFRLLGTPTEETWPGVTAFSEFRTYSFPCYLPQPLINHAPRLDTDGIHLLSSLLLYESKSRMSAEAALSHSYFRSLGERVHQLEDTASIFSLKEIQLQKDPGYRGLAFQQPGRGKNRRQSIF
Ribosomal protein S6 kinase alpha-2 (Homo sapiens), sequence (Q15349 whole entry, the tested form may be a part): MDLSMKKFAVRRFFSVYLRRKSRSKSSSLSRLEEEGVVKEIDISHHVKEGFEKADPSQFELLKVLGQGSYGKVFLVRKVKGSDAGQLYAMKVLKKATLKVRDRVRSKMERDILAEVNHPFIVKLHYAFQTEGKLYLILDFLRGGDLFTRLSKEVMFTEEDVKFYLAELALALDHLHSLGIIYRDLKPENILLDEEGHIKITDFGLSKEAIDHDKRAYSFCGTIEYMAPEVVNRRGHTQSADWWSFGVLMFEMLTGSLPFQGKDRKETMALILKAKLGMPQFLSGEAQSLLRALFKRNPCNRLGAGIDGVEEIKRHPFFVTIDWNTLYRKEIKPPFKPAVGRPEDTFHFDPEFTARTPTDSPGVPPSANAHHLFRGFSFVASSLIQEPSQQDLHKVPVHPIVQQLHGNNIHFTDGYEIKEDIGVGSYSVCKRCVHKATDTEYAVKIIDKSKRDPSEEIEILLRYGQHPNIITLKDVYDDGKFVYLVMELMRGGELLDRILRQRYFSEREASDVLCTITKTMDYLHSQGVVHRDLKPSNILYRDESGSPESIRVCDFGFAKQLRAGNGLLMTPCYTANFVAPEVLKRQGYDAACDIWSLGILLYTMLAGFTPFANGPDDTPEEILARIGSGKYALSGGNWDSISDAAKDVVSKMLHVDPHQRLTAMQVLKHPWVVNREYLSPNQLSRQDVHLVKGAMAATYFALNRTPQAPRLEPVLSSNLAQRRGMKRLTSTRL
LIM domain kinase 2 (Homo sapiens), sequence (P53671 whole entry, looked up, the tested form may be a part): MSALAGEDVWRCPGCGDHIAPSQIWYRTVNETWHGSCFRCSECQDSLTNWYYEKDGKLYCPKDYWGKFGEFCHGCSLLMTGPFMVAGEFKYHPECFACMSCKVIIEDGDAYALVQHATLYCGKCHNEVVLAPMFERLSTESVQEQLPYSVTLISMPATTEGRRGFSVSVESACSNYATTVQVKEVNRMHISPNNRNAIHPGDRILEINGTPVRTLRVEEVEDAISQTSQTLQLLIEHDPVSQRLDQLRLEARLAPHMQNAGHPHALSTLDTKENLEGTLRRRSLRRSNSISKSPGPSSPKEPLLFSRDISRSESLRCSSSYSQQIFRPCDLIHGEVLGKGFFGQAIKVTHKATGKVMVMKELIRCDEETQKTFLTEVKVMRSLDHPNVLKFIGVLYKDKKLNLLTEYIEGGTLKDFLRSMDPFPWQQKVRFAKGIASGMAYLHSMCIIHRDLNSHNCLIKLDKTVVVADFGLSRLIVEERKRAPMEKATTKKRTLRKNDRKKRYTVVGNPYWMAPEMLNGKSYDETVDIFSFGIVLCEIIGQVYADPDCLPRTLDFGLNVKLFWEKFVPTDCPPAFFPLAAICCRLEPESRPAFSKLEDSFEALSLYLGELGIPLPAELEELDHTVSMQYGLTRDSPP
Tyrosine-protein kinase Lyn (Homo sapiens), sequence (P07948 2-512 limits assumed): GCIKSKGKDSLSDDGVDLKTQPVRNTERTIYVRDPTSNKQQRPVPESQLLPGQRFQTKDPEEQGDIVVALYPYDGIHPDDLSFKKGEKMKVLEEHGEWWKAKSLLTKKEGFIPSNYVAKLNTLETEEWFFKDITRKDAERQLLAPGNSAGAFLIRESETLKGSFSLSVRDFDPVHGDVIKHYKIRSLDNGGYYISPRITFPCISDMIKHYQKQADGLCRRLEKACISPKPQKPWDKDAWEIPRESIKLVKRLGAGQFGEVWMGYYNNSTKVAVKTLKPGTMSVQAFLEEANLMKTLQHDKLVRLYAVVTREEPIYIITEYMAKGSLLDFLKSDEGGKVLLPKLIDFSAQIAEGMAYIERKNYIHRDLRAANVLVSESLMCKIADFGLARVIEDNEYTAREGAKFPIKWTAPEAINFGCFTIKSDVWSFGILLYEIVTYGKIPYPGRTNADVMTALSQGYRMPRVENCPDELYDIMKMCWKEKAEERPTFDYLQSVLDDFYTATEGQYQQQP
Ribosomal protein S6 kinase alpha-6 (Homo sapiens), sequence (Q9UK32 whole entry, the tested form may be a part): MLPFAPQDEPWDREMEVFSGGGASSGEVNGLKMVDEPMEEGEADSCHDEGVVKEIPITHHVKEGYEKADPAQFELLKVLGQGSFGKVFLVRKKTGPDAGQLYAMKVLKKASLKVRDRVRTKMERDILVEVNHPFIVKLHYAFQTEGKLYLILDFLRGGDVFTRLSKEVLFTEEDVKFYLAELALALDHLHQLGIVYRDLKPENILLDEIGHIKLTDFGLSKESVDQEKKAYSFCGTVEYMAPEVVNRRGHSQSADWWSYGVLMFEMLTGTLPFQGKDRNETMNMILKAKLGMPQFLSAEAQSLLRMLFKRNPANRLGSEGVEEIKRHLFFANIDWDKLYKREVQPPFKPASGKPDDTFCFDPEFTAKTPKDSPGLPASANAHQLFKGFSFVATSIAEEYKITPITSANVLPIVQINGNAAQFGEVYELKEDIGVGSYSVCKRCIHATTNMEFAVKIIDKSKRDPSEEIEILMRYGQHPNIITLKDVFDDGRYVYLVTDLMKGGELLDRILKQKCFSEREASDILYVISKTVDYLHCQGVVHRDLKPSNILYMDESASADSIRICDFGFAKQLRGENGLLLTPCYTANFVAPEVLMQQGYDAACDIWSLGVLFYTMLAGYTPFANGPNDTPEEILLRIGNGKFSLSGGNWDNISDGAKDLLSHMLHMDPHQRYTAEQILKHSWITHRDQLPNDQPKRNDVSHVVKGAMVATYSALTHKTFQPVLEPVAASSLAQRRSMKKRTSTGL

| Structure (SMILES) | inhibition [1] | inhibition [2] | inhibition [3] | inhibition [4] | inhibition [5] | inhibition [6] | inhibition [7] | inhibition [8] | inhibition [9] | inhibition [10] | inhibition [11] | inhibition [12] | inhibition [13] | inhibition [14] | inhibition [15] | inhibition [16] |
| --- | --- | --- | --- | --- | --- | --- | --- | --- | --- | --- | --- | --- | --- | --- | --- | --- |
| CN1CCN(c2ccc(-c3cnc4c(c3)N(Cc3cc(Cl)ccc3Cl)CCN4)cn2)CC1 | < 50% | < 50% | < 50% | < 50% | < 50% | < 50% | < 50% | < 50% | < 50% | < 50% | < 50% | < 50% | < 50% | < 50% | < 50% | < 50% |
| CN1CCN(c2ccc(-c3cnc4c(c3)N(Cc3cc(Cl)ccc3C(F)(F)F)CCN4)cn2)CC1 | < 50% | < 50% | < 50% | < 50% | < 50% | < 50% | < 50% | < 50% | < 50% | < 50% | < 50% | < 50% | < 50% | 79% | < 50% | < 50% |
| CN1CCN(c2ccc(-c3cnc4c(c3)N(Cc3c(F)ccc(F)c3Cl)CCN4)cn2)CC1 | < 50% | < 50% | < 50% | < 50% | < 50% | < 50% | 92% | < 50% | < 50% | < 50% | < 50% | < 50% | < 50% | < 50% | < 50% | < 50% |
| O=C(c1ccc(-c2cnc3c(c2)N(Cc2cc(Cl)ccc2C(F)(F)F)CCN3)cc1)N1CCC(N2CCCC2)CC1 | < 50% | < 50% |  |  | < 50% | < 50% |  | < 50% |  | < 50% | < 50% | < 50% | < 50% | < 50% | < 50% | < 50% |
| COC1CCN(C(=O)c2ccc(-c3cnc4c(c3)N(Cc3cc(Cl)ccc3C(F)(F)F)CCN4)cc2)CC1 | < 50% | < 50% |  |  | < 50% | < 50% |  | < 50% |  | < 50% | < 50% | < 50% | < 50% | < 50% | < 50% | < 50% |
| FC(F)(F)c1ccc(Cl)cc1CN1CCNc2ncc(-c3ccnc(N4CCNCC4)c3)cc21 | < 50% | < 50% | < 50% | < 50% | < 50% | < 50% | 70% | < 50% | < 50% | < 50% | < 50% | < 50% | < 50% | 72% | < 50% | < 50% |
| CN1CCN(c2ccc(-c3cnc4c(c3)N(Cc3cc(F)ccc3F)CCN4)cn2)CC1 | < 50% | < 50% | < 50% | < 50% | < 50% | < 50% | 70% | < 50% | < 50% | < 50% | < 50% | < 50% | < 50% | < 50% | < 50% | < 50% |
| O=C(c1ccc(-c2cnc3c(c2)N(Cc2cc(Cl)ccc2C(F)(F)F)CCN3)cc1)N1CCCCC1 | < 50% | < 50% |  |  | < 50% | < 50% |  | < 50% |  | < 50% | < 50% | < 50% | < 50% | < 50% | < 50% | < 50% |
| CC(=O)N1CCN(c2cc(-c3cnc4c(c3)N(Cc3cc(Cl)ccc3C(F)(F)F)CCN4)ccn2)CC1 | < 50% | < 50% | < 50% | < 50% | < 50% | < 50% | < 50% | < 50% | < 50% | < 50% | < 50% | < 50% | < 50% | 72% | < 50% | < 50% |
| O=C(O)c1ccc(-c2cnc3c(c2)N(Cc2cc(Cl)ccc2C(F)(F)F)CCN3)cc1 | < 50% | < 50% |  |  | < 50% | < 50% |  | < 50% |  | < 50% | < 50% | 93% | < 50% | < 50% | < 50% | < 50% |
